Assay results taken from ChEMBL document CHEMBL4808231, “Development of curcumin-based amyloid β aggregation inhibitors for Alzheimer's disease using the SAR matrix approach” (Bioorg Med Chem, 2021).
Activity calls are given as the source filed them. The rule behind the calls is not given here.

Columns and labels:
[1] = Inhibition of human amyloid beta 42 aggregation assessed as decreasing in fluorescence intensity for 3 hrs by ThT fluorescence assay
How it was run: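 Aβ42 monomer (20 µM final) plus ThT (20 µM final, diluted in PBS pH 7.4) and serial 10-fold compound dilutions (1 to 0.00001 µM), 37 °C for 3 h with 15 s shaking every 5 min. Fluorescence read at ex 430/em 480 nm and corrected against a PBS+ThT blank. IC50 taken from intensity at half Vmax versus concentration; mean ± s.d. of triplicates.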

[2] = Neurotoxicity in human U87 MG cells assessed as cell viability for 24 hrs by MTT assay; type: cell-based, U-87MG ATCC; settings: U-87 MG
How it was run: (§1)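 N2A or U87 MG cells (8x10^3/well, DMEM + 10% FBS, grown overnight at 37 °C, 5% CO2) treated 24 h with compound at 1, 5, 10, 25, 50, 100 and 200 µM. MTT 0.5 mg/mL for 3 h, DMSO added, absorbance read at 550 nm. IC50 from semi-log dose-response plots; mean ± s.d. of three independent experiments in triplicate.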

[3] = test system: N2a; test: Neuroprotective effect against amyloid beta-induced cytotoxicity in mouse N2a cells assessed as cell viability measured after 3 hrs by MTT assay (reference value: 55%); type: functional
[4] = Neurotoxicity in mouse N2a cells assessed as cell viability for 24 hrs by MTT assay; type: cell-based; how it was run: as §1
[5] = biological target: Amyloid-beta precursor protein (Homo sapiens) (UniProt P05067); test: Inhibition of amyloid beta (unknown origin) aggregation assessed as increase in generation of amyloid beta oligomers at 10 uM incubated for 30 mins by negative staining TEM imaging analysis
Amyloid-beta precursor protein (Homo sapiens), sequence (P05067 whole entry): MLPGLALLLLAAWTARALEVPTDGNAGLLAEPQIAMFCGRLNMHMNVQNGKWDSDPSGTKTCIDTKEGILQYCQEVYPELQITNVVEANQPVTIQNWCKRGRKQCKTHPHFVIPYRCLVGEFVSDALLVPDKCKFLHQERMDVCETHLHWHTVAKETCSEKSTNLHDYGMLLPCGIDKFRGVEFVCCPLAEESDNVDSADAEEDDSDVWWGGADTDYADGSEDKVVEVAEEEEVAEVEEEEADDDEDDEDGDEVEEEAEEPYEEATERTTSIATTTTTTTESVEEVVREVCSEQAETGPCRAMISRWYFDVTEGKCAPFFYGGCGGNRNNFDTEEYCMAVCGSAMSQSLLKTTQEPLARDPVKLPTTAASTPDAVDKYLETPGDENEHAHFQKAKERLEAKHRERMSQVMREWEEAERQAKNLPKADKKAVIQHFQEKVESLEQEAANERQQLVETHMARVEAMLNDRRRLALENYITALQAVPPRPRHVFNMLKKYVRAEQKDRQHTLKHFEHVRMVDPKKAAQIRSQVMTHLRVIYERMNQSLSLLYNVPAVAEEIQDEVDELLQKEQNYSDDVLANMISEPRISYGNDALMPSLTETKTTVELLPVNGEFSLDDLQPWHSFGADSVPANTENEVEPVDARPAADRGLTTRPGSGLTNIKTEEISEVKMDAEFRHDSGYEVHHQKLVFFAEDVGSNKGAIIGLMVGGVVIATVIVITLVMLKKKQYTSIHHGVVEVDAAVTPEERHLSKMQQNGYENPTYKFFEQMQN
How it was run: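 Aβ monomer stock (500 µM in 2 mM NaOH, centrifuged supernatant) diluted to 5 µM, incubated alone or with compound in PBS pH 7.4 at 37 °C for 30 min. Sample applied to plasma-hydrophilised carbon grid for 1 min at RT, washed with water, stained 1 min with 1% Nano-W, imaged by TEM at 200 kV.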

| SMILES | IC50 [1] [nM] | IC50 [2] [nM] | Activity [3] [%] | IC50 [4] [nM] | inhibition [5] |
| --- | --- | --- | --- | --- | --- |
| COc1cc(/C=C/C(=O)CC(=O)/C=C/c2ccc(OCC(=O)O)c(C(F)(F)F)c2)ccc1O | 698 | – | – | – | – |
| COc1cc(/C=C/C(=O)CC(=O)/C=C/c2ccc(OCC(=O)OC(C)(C)C)c(C(F)(F)F)c2)ccc1O | 55 | > 100000 | >90 | > 100000 | – |
| COc1cc(/C=C/C(=O)CC(=O)/C=C/c2ccc(O)c(C(F)(F)F)c2)ccc1O | 52 | – | – | – | – |
| COC(=O)COc1ccc(/C=C/C(=O)CC(=O)/C=C/c2ccc(O)c(OC)c2)cc1OC | 29 | – | – | – | – |
| Nc1c2c(nc3ccccc13)CCCC2 [TACRINE] | 22 | – | – | – | – |
| O=C(/C=C/c1cccc(C(F)(F)F)c1)CC(=O)/C=C/c1ccc(O)c(C(F)(F)F)c1 | 18 | – | – | – | – |
| COC(=O)COc1ccc(/C=C/C(=O)CC(=O)/C=C/c2ccc(O)c(C(F)(F)F)c2)cc1C(F)(F)F | 109 | – | – | – | – |
| COC(=O)COc1ccc(/C=C/C(=O)CC(=O)/C=C/c2ccc(O)c(C(F)(F)F)c2)cc1OC | 22 | – | – | – | – |
| COc1cc(/C=C/C(=O)CC(=O)/C=C/c2ccc(O)c(OC)c2)ccc1O [CURCUMIN] | 693 | 18400 | – | 22600 | – |
| COc1cc(/C=C/C(=O)CC(=O)/C=C/c2cccc(C(F)(F)F)c2)ccc1O | 13 | 88700 | – | 65700 | – |
| COC(=O)COc1ccc(/C=C/C(=O)CC(=O)/C=C/c2cccc(C(F)(F)F)c2)cc1OC | 46 | – | – | – | – |
| COC(=O)COc1ccc(/C=C/C(=O)CC(=O)/C=C/c2ccc(OCC(=O)OC)c(C(F)(F)F)c2)cc1OC | 55 | – | – | – | – |
| COC(=O)COc1ccc(/C=C/C(=O)CC(=O)/C=C/c2ccc(O)c(OC)c2)cc1C(F)(F)F | 7 | 90000 | 70 | 38700 | Active |
